Experimental data as given in ChEMBL document CHEMBL1137395, “Synthesis and antiviral activity of 5-substituted cytidine analogues: identification of a potent inhibitor of viral RNA-dependent RNA polymerases” (J Med Chem, 2006).
pKd: −log10 of the molar value. The source made the active and inactive calls. No cut-off for these calls is given here.

Tests used:
[1] = target: Genome polyprotein (Human poliovirus 1 Mahoney, UniProt P03300); assay: Binding affinity to poliovirus RNA dependent RNA polymerase; parameters: species or system Enterovirus C
Sequence of Genome polyprotein (P03300 1749-2209 limits assumed): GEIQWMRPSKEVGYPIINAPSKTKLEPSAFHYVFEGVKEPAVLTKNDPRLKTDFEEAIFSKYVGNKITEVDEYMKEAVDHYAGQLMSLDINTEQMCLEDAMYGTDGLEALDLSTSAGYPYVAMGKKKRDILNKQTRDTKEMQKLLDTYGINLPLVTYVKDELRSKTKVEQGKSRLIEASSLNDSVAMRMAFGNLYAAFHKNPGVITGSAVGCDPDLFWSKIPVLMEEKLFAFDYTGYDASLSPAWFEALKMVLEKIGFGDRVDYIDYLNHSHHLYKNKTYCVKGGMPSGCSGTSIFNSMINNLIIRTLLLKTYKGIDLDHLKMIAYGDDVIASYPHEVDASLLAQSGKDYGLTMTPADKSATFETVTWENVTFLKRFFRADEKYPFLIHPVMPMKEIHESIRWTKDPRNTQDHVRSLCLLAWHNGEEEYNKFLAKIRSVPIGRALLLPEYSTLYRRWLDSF
In short: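 Purified poliovirus RdRP complexed with ³²P end-labeled symmetrical 10-mer RNA primer-template (S/S–G); nucleotide incorporation opposite G followed, products separated by denaturing PAGE; Kd and kpol derived from incorporation kinetics.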

[2] = test system: Human alphaherpesvirus 1; assay: Antiviral activity against herpes simplex virus 1; type: functional, organism-based
[3] = test system: Human alphaherpesvirus 2; assay: Antiviral activity against herpes simplex virus 2; type: functional, organism-based
[4] = test system: Human immunodeficiency virus 1; assay: Antiviral activity against HIV1; type: functional, organism-based
[5] = test system: Enterovirus C; assay: Antiviral activity against poliovirus in HeLa S3 cells assessed as reduction in viral titer; type: functional, organism-based
In short: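 HeLa S3 cells pretreated with compound 1 h, then infected with 10⁶ PFU poliovirus (high MOI); after 15 min adsorption, fresh medium containing compound added and infection run a further 6 h. Cell-associated virus titered by plaque assay.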

[6] = test system: Coxsackievirus B3; assay: Antiviral activity against coxsackievirus B3 in HeLa S3 cells assessed as reduction in viral titer; type: functional, organism-based
In short: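 HeLa S3 cells were pretreated with compound for 1 h, then infected with 10⁶ PFU CVB3 (high MOI). After 15 min of virus association, fresh medium containing compound was added and infection continued for 6 h. Cell-associated virus was titered by plaque assay. Cytotoxicity was checked separately after 7 h of treatment plus 24 h of recovery without compound.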

[7] = test system: HeLa; assay: Viability of human HeLa S3 cells; type: functional; parameters: concentration or dose not given beside the values
In short: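 HeLa S3 cells exposed to compound for 7 h, then allowed to recover without compound for 24 h; viability recorded at four concentrations.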

Compound	Activity [5]	Activity [6]	Activity [7] [%]	also measured
Nc1nc(=O)n([C@@H]2O[C@H](CO[P@@](=O)(O)O[P@](=O)(O)OP(=O)(O)O)[C@@H](O)[C@H]2O)cc1[N+](=O)[O-]	–	–	–	pKd [1]: 5.97
Nc1nc(=O)n([C@H]2C[C@H](O)[C@@H](CO)O2)cc1[N+](=O)[O-]	–	–	–	Activity [2]: Active; Activity [3]: Active; Activity [4]: Active
NC(=O)c1ncn([C@@H]2O[C@H](CO)[C@@H](O)[C@H]2O)n1 [RIBAVIRIN]	Dose-dependent effect	Dose-dependent effect	70	–
Nc1nc(=O)n([C@@H]2O[C@H](CO)[C@@H](O)[C@H]2O)cc1[N+](=O)[O-]	Active	Active	80	–
Nc1nc(=O)n([C@H]2C[C@H](O)[C@@H](CO)O2)cc1Br	inactive	inactive	93	–
Nc1nc(=O)n([C@H]2C[C@H](O)[C@@H](CO)O2)cc1O	inactive	inactive	82	–
Nc1cn([C@@H]2O[C@H](CO)[C@@H](O)[C@H]2O)c(=O)nc1N	Active	Active	62	–
Nc1nc(=O)n([C@@H]2O[C@H](CO)[C@@H](O)[C@H]2O)cc1Br	–	–	63	–
Nc1nc(=O)n([C@@H]2O[C@H](CO)[C@@H](O)[C@H]2O)cc1O	–	–	36	–
